Experimental data from ChEMBL document CHEMBL3769385 (J Med Chem, 2016).
pEC50: −log10 of the molar value.

Assays:
[1] = molecular target: T1, 5-hydroxytryptamine receptor 2C (Homo sapiens, UniProt P28335); test: Agonist activity at recombinant human 5HT2C-INI receptor expressed in Flp-In-293 cells assessed as calcium flux by FLIPR assay; type: functional, cell-based; conditions: for EC50: read-out: pEC50 (converted); for pEC50: read-out: EC50
T1 sequence (P28335 whole entry): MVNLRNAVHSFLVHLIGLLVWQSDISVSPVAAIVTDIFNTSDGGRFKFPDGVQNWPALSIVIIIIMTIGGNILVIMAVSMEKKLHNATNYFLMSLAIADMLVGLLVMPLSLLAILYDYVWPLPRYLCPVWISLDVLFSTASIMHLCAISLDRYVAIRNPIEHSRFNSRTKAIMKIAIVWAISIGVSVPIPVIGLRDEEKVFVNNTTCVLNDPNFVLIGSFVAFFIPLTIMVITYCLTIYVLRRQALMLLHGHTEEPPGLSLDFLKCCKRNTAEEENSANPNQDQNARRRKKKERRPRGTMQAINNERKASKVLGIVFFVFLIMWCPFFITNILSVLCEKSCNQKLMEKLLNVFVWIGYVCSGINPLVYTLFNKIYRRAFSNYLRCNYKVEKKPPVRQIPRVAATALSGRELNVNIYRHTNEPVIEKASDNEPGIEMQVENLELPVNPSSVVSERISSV

[2] = molecular target: T2, 5-hydroxytryptamine receptor 2A (Homo sapiens, UniProt P28223)
T2 sequence (P28223 whole entry): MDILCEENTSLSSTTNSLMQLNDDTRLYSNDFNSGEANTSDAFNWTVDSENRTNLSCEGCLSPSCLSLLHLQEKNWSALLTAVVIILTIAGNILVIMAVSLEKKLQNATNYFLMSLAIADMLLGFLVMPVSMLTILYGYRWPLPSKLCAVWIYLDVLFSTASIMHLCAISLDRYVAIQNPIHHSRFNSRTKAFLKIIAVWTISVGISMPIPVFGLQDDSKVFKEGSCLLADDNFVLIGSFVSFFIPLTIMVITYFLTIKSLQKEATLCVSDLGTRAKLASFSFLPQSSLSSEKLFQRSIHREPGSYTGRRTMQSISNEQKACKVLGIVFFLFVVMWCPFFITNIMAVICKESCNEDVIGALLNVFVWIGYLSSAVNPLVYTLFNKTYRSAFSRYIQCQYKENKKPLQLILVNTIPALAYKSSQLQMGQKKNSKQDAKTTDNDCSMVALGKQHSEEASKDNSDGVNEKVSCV

[3] = molecular target: T3, 5-hydroxytryptamine receptor 2B (Homo sapiens, UniProt P41595)
T3 sequence (P41595 whole entry): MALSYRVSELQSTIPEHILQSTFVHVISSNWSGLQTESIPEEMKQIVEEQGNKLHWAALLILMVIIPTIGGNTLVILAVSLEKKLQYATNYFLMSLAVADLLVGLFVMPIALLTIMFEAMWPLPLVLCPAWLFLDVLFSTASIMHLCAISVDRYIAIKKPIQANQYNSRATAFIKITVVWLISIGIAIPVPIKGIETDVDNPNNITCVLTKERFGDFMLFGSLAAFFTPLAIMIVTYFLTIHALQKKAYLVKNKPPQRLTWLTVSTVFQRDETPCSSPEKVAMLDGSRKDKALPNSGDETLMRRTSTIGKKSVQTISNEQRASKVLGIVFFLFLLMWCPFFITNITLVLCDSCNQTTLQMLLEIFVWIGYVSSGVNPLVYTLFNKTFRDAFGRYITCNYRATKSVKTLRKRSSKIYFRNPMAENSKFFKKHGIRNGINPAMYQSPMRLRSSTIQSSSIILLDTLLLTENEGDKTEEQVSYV

[4] = molecular target: T4, 5-hydroxytryptamine receptor 2C (Homo sapiens) (UniProt P28335); test: Agonist activity at recombinant human 5HT2C-INI receptor expressed in Flp-In-293 cells assessed as calcium flux by FLIPR assay relative to 5-HT; type: functional, cell-based
T4 sequence (whole entry): T1 sequence (P28335 whole entry)

[5] = molecular target: T3, 5-hydroxytryptamine receptor 2B; test: Agonist activity at recombinant human 5HT2B receptor expressed in Flp-In-293 cells assessed as calcium flux by FLIPR assay relative to 5-HT; type: functional, cell-based
[6] = molecular target: T2, 5-hydroxytryptamine receptor 2A; test: Agonist activity at human 5HT2A receptor expressed in Flp-In-293 cells assessed as calcium flux by FLIPR assay relative to 5-HT; type: functional, cell-based
[7] = molecular target: Serotonin 2 receptors; 5-HT2a & 5-HT2c (Homo sapiens) (UniProt P28223+P28335); test: Selectivity ratio of EC50 for recombinant human 5HT2A receptor to EC50 for recombinant human 5HT2C-INI receptor
Sequence of Serotonin 2 receptors; 5-HT2a & 5-HT2c (Homo sapiens) (P28223 whole entry, looked up, one chain of several): as the sequence (P28223 whole entry) above

[8] = species on record: Homo sapiens; test: Selectivity ratio of EC50 for recombinant human 5HT2B receptor to EC50 for recombinant human 5HT2C-INI receptor
Summary of the method: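 Calcium flux measured by FLIPR in Flp-In-293 cells stably expressing human 5-HT2B or 5-HT2C-INI receptors.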

| Compound | Emax [4] | Emax [5] | further results |
| --- | --- | --- | --- |
| C=CCOc1ccc(F)c(Cl)c1C1CC1CN (single isomer, unassigned; (+)) [listing 1 of 2 here] | – | – | EC50 [1]: 0.0977 µM |
| COc1ccc(Cl)c(F)c1C1CC1CN (single isomer, unassigned; (+)) [listing 1 of 2 here] | – | – | pEC50 [2]: 6.67; pEC50 [1]: 7.89; pEC50 [3]: 6.45 |
| C=CCOc1cc(F)c(Cl)cc1C1CC1CN (single isomer, unassigned; (+)) [listing 1 of 2 here] | – | – | pEC50 [3]: 6.00 |
| COc1cc(F)c(Cl)cc1C1CC1CN (single isomer, unassigned; (+)) [listing 1 of 2 here] | – | – | pEC50 [2]: 7.09; pEC50 [1]: 8.12; EC50 [1]: 0.00776 µM; pEC50 [3]: 7.60 |
| COc1ccc(F)c(F)c1C1CC1CN (single isomer, unassigned; (+)) [listing 1 of 2 here] | – | – | pEC50 [2]: 6.36; pEC50 [1]: 8.02; pEC50 [3]: 6.68 |
| C=CCOc1cc(Cl)c(Cl)cc1C1CC1CN (single isomer, unassigned; (+)) | 88% | – | – |
| C=CCOc1cc(F)c(Cl)cc1C1CC1CN (single isomer, unassigned; (+)) [listing 2 of 2 here] | 87% | 34% | – |
| C=CCOc1ccc(Cl)c(Cl)c1C1CC1CN (single isomer, unassigned; (+)) | 70% | – | – |
| C=CCOc1ccc(Cl)c(F)c1C1CC1CN (single isomer, unassigned; (+)) | 90% | – | – |
| C=CCOc1ccc(F)c(Cl)c1C1CC1CN (single isomer, unassigned; (+)) [listing 2 of 2 here] | 92% | – | – |
| C=CCOc1ccc(F)c(F)c1C1CC1CN (single isomer, unassigned; (+)) | 100% | 35% | – |
| COc1cc(Cl)c(Cl)cc1C1CC1CN (single isomer, unassigned; (+)) | 95% | – | Emax [6]: 85% |
| COc1cc(F)c(Cl)cc1C1CC1CN (single isomer, unassigned; (+)) [listing 2 of 2 here] | 97% | 59% | Emax [6]: 93% |
| COc1cc(F)c(F)cc1C1CC1CN (single isomer, unassigned; (+)) | 108% | 69% | – |
| COc1ccc(Cl)c(F)c1C1CC1CN (single isomer, unassigned; (+)) [listing 2 of 2 here] | 92% | 52% | Emax [6]: 85% |
| COc1ccc(F)c(F)c1C1CC1CN (single isomer, unassigned; (+)) [listing 2 of 2 here] | 108% | 64% | Emax [6]: 79% |
| NCC1CC1c1c(OCCF)ccc(Cl)c1Cl (single isomer, unassigned; (+)) | 90% | – | – |
| NCC1CC1c1c(OCCF)ccc(F)c1Cl (single isomer, unassigned; (+)) | 86% | – | – |
| NCC1CC1c1c(OCCF)ccc(F)c1F (single isomer, unassigned; (+)) | 96% | – | – |
| NCC1CC1c1cc(Cl)c(Cl)cc1OCCF (single isomer, unassigned; (+)) | 87% | – | – |
| NCC1CC1c1cc(Cl)c(F)cc1OCCF (single isomer, unassigned; (+)) | 87% | 39% | – |
| NCC1CC1c1cc(F)c(F)cc1OCCF (single isomer, unassigned; (+)) | 95% | – | – |
| C=CCOc1ccc(F)c(Cl)c1C1CC1CN (single isomer, unassigned; (-)) [listing 1 of 2 here] | – | – | pEC50 [1]: 6.98 |
| COc1cc(F)c(F)cc1C1CC1CN (single isomer, unassigned; (-)) [listing 1 of 2 here] | – | – | pEC50 [2]: 6.29 |

| Compound | Emax [4] | Emax [5] | further results |
| --- | --- | --- | --- |
| C=CCOc1cc(F)c(Cl)cc1C1CC1CN (single isomer, unassigned; (-)) | 77% | 22% | – |
| C=CCOc1ccc(F)c(Cl)c1C1CC1CN (single isomer, unassigned; (-)) [listing 2 of 2 here] | 89% | – | – |
| C=CCOc1ccc(F)c(F)c1C1CC1CN (single isomer, unassigned; (-)) | 89% | 26% | – |
| COc1cc(F)c(F)cc1C1CC1CN (single isomer, unassigned; (-)) [listing 2 of 2 here] | 104% | 59% | – |
| COc1ccc(Cl)c(Cl)c1C1CC1CN (single isomer, unassigned; (-)) | 104% | 53% | Emax [6]: 88%; Ratio EC50 [7]: 40; Ratio EC50 [8]: 31 |
| COc1ccc(Cl)c(F)c1C1CC1CN (single isomer, unassigned; (-)) | 93% | 64% | Emax [6]: 86% |
| COc1ccc(F)c(Cl)c1C1CC1CN (single isomer, unassigned; (-)) | 96% | – | Emax [6]: 72% |
| NCC1CC1c1c(OCCF)ccc(Cl)c1Cl (single isomer, unassigned; (-)) | 85% | – | – |
| NCC1CC1c1c(OCCF)ccc(Cl)c1F (single isomer, unassigned; (-)) | 80% | – | – |
| NCC1CC1c1c(OCCF)ccc(F)c1F (single isomer, unassigned; (-)) | 78% | – | – |
| NCC1CC1c1cc(Cl)c(Cl)cc1OCCF (single isomer, unassigned; (-)) | 75% | – | – |
| NCC1CC1c1cc(F)c(F)cc1OCCF (single isomer, unassigned; (-)) | 73% | – | – |
| COc1ccc(Cl)c(Cl)c1C1CC1CN (stereo in doubt; (+)-20f) | 98% | 26% | Emax [6]: 78% |
| COc1ccc(F)c(Cl)c1C1CC1CN (stereo in doubt; (+)-20g) | 89% | – | Emax [6]: 77% |
| NCC1CC1c1c(OCCF)ccc(Cl)c1F (stereo in doubt; (+)-21d) | 86% | – | – |
| COc1ccc(F)c(F)c1C1CC1CN (stereo in doubt; (-)-20b) | 108% | 62% | Emax [6]: 72% |
| COc1cc(F)c(Cl)cc1C1CC1CN (stereo in doubt; (-)-20c) [listing 1 of 2 here] | – | – | pEC50 [2]: 6.63; pEC50 [1]: 7.80; pEC50 [3]: 6.48 |
| COc1cc(F)c(Cl)cc1C1CC1CN (stereo in doubt; (-)-20c) [listing 2 of 2 here] | 98% | 44% | Emax [6]: 88% |
| COc1cc(Cl)c(Cl)cc1C1CC1CN (stereo in doubt; (-)-20e) | 89% | – | Emax [6]: 75% |
| NCC1CC1c1cc(Cl)c(F)cc1OCCF (stereo in doubt; (-)-21c) | 70% | 26% | – |
| NCC1CC1c1c(OCCF)ccc(F)c1Cl (stereo in doubt; (-)-21g) | 80% | – | – |
| C=CCOc1ccc(Cl)c(F)c1C1CC1CN (stereo in doubt; (-)-22d) | 87% | – | – |
| C=CCOc1cc(Cl)c(Cl)cc1C1CC1CN (stereo in doubt; (-)-22e) | 84% | – | – |
| C=CCOc1ccc(Cl)c(Cl)c1C1CC1CN (stereo in doubt; (-)-22f) | 93% | – | – |
